Reference: ChEMBL document CHEMBL1125049, “Aporphines as antagonists of dopamine D-1 receptors” (J Med Chem, 1990)
Values belong to the compound of their own block, whether it stands above or below them. Calls of active or inactive are those of the source. The rule behind the calls is not given here.

Experiments:
D(1A) dopamine receptor = D(1A) dopamine receptor (Rattus norvegicus, UniProt P18901)
D(2) dopamine receptor = D(2) dopamine receptor (Rattus norvegicus, UniProt P61169); assay: In vitro binding affinity towards rat Dopamine receptor D2 by [3H]spiperone displacement.
Rattus norvegicus [1] = species on record: Rattus norvegicus; assay type: functional
Rattus norvegicus [2] = species on record: Rattus norvegicus; assay type: functional; remark: listed apart in the source
[3] = Activity was determined against Adenylate cyclase
Rattus norvegicus [4] = species on record: Rattus norvegicus; assay: Ability to stimulate adenylate cyclase in rat retinal tissue over basal levels; NS=no significant stimulation; assay type: functional
In short: (§1)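 Agonist mode: adenylate cyclase stimulation measured in rat retinal tissue in vitro, with (R)-apomorphine as positive control for D-1 agonist activity; assay run by a previously published adenylate cyclase procedure.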

Rattus norvegicus [5] = species on record: Rattus norvegicus; assay: Ability to stimulate adenylate cyclase in rat retinal tissue over basal levels; assay type: functional
In short: as §1

Rattus norvegicus [6] = species on record: Rattus norvegicus; assay: Ability to block adenylate cyclase stimulation caused by 10 uM dopamine in rat retinal tissue in vitro at a concentration of 100 uM; assay type: functional

Chain of D(2) dopamine receptor (P61169 whole entry): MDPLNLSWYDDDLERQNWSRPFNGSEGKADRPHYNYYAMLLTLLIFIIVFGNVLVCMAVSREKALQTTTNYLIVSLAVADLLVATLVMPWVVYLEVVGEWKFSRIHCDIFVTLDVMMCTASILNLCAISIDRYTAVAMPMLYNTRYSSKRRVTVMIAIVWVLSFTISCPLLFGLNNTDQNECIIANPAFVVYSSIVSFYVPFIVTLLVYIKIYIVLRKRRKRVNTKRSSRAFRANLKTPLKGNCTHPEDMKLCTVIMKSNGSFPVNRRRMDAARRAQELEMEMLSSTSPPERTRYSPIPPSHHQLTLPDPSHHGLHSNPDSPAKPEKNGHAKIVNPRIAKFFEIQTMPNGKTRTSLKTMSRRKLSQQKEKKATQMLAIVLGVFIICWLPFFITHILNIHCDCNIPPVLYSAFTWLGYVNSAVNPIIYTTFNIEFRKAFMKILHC
Chain of D(1A) dopamine receptor (P18901 whole entry): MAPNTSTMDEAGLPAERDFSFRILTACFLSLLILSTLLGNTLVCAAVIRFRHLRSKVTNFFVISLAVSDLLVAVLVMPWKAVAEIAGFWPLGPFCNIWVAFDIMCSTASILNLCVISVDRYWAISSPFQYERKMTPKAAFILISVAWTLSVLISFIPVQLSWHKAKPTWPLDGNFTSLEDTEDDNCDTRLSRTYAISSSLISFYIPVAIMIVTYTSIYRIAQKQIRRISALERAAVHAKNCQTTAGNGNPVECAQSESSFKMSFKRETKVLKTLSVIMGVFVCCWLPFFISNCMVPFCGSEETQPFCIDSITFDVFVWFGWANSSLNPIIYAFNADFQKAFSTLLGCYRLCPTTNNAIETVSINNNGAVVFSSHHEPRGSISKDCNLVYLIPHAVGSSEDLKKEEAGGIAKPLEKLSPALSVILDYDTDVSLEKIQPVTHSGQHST

Structure (SMILES): COc1ccc2c(c1O)-c1c3c(cc4c1[C@H](C2)N(C)CC4)OCO3 [(S)-BULBOCAPNINE]
IC50 (D(1A) dopamine receptor): 0.739 µM
IC50 (D(2) dopamine receptor): 14 µM
Inhibition (Rattus norvegicus [1]): 24.4%
Inhibition (Rattus norvegicus [2]): 85.1%

Structure (SMILES): COc1cccc2c1-c1cccc3c1[C@H](C2)N(C)CC3
IC50 (D(1A) dopamine receptor): 12.1 µM
IC50 (D(2) dopamine receptor): 0.829 µM
Inhibition (Rattus norvegicus [1]): 0.7%
Inhibition (Rattus norvegicus [2]): 0%

Structure (SMILES): CN1CCc2cccc3c2[C@H]1Cc1c(Br)cc(Br)c(O)c1-3
IC50 (D(1A) dopamine receptor): > 1 µM
IC50 (D(2) dopamine receptor): > 1 µM
Inhibition (Rattus norvegicus [1]): 8.5%
Inhibition (Rattus norvegicus [2]): 45.9%

Structure (SMILES): CN1CCc2cccc3c2[C@H]1Cc1ccc(Cl)c(O)c1-3
IC50 (D(1A) dopamine receptor): 0.637 µM
IC50 (D(2) dopamine receptor): 0.803 µM
Inhibition (Rattus norvegicus [1]): 19.7%
Inhibition (Rattus norvegicus [2]): 82%

Structure (SMILES): COc1cccc2c1-c1cccc3c1[C@@H](C2)N(C)CC3
IC50 (D(1A) dopamine receptor): 3.28 µM
IC50 (D(2) dopamine receptor): 2.16 µM
Inhibition (Rattus norvegicus [1]): 7.7%
Inhibition (Rattus norvegicus [2]): 31.7%

Structure (SMILES): CN1CCc2cccc3c2[C@@H]1Cc1ccc(O)c(O)c1-3 [(S)APOMORPHINE]
Inhibition (Rattus norvegicus [2]): 42.3%

IC50 [3]: 0.003 µM
Structure (SMILES): CN1CCc2cc(Cl)c(O)cc2[C@@H](c2ccccc2)C1 [SCH-23390]
Inhibition (Rattus norvegicus [1]): 86%
Inhibition (Rattus norvegicus [2]): 89.7%

Structure (SMILES): CN1CCc2cccc3c2[C@H]1Cc1cc(Br)cc(O)c1-3
IC50 (D(1A) dopamine receptor): 0.818 µM
IC50 (D(2) dopamine receptor): 2.58 µM
Inhibition (Rattus norvegicus [1]): 5.3%
Inhibition (Rattus norvegicus [2]): 73.4%
inhibition (Rattus norvegicus [4]): inactive

Structure (SMILES): CN1CCc2cccc3c2[C@H]1Cc1ccc(O)c(O)c1-3 [APOMORPHINE]
Stimulation (Rattus norvegicus [5]): 91.5%

Structure (SMILES): CN1CCc2cccc3c2[C@@H]1Cc1cc(Br)cc(O)c1-3
IC50 (D(1A) dopamine receptor): > 1 µM
IC50 (D(2) dopamine receptor): > 1 µM
Inhibition (Rattus norvegicus [1]): 16.8%
Inhibition (Rattus norvegicus [2]): 3.2%

Structure (SMILES): CN1CCc2cccc3c2[C@@H]1Cc1cccc(O)c1-3
IC50 (D(1A) dopamine receptor): 5.06 µM
IC50 (D(2) dopamine receptor): 2.24 µM
Inhibition (Rattus norvegicus [1]): 0.8%
Inhibition (Rattus norvegicus [2]): 38%
Stimulation (Rattus norvegicus [4]): inactive

Structure (SMILES): CN1CCc2cccc3c2[C@@H]1Cc1ccc(Br)c(O)c1-3
IC50 (D(1A) dopamine receptor): 3.34 µM
IC50 (D(2) dopamine receptor): 2.93 µM
Inhibition (Rattus norvegicus [1]): 9.8%
Inhibition (Rattus norvegicus [2]): 54.2%

Structure (SMILES): COc1ccc2c(c1O)-c1cccc3c1[C@@H](C2)N(C)CC3 [APOCIDEINE]
IC50 (D(1A) dopamine receptor): 13.3 µM
IC50 (D(2) dopamine receptor): 2.08 µM
Inhibition (Rattus norvegicus [2]): 5.7%
Stimulation (Rattus norvegicus [4]): inactive

Structure (SMILES): CN1CCc2cccc3c2[C@H]1Cc1c(Cl)ccc(O)c1-3
IC50 (D(1A) dopamine receptor): 0.561 µM
IC50 (D(2) dopamine receptor): 0.5 µM
Inhibition (Rattus norvegicus [1]): 12.6%
Inhibition (Rattus norvegicus [2]): 71.6%

Structure (SMILES): CN1CCc2cccc3c2[C@@H]1Cc1c(Br)ccc(O)c1-3
IC50 (D(1A) dopamine receptor): 8.61 µM
IC50 (D(2) dopamine receptor): > 10 µM
Inhibition (Rattus norvegicus [1]): 11.9%
Inhibition (Rattus norvegicus [2]): 79.4%

Structure (SMILES): CCCN1CCC[C@@H]2Cc3nc(N)ncc3C[C@H]21 [QUINELORANE]
IC50 (D(1A) dopamine receptor): > 10 µM
IC50 (D(2) dopamine receptor): 0.151 µM
Inhibition (Rattus norvegicus [6]): 6.8%
Stimulation (Rattus norvegicus [4]): inactive

Structure (SMILES): CN1CCc2cccc3c2[C@H]1Cc1ccc(Br)c(O)c1-3
IC50 (D(1A) dopamine receptor): 0.171 µM
IC50 (D(2) dopamine receptor): 0.664 µM
Inhibition (Rattus norvegicus [1]): 24.4%
Inhibition (Rattus norvegicus [2]): 87.8%
inhibition (Rattus norvegicus [4]): inactive

Structure (SMILES): CN1CCc2cccc3c2[C@H]1Cc1cccc(O)c1-3
IC50 (D(1A) dopamine receptor): 0.107 µM
IC50 (D(2) dopamine receptor): 0.058 µM
Inhibition (Rattus norvegicus [1]): 31.2%
Inhibition (Rattus norvegicus [2]): 87.8%
Stimulation (Rattus norvegicus [4]): inactive

Structure (SMILES): CN1CCc2cccc3c2[C@H]1Cc1c([N+](=O)[O-])ccc(O)c1-3
Inhibition (Rattus norvegicus [1]): 7.2%
Inhibition (Rattus norvegicus [2]): 33.5%

Structure (SMILES): CN1CCc2cccc3c2[C@H]1Cc1c(Br)ccc(O)c1-3
IC50 (D(1A) dopamine receptor): 0.181 µM
IC50 (D(2) dopamine receptor): 0.449 µM
Inhibition (Rattus norvegicus [1]): 13.1%
Inhibition (Rattus norvegicus [2]): 83.3%
Stimulation (Rattus norvegicus [4]): inactive
